Activity calls are given as the source filed them.
Assays:
[1] = tested on: Mus musculus; assay: Antinociceptive effect in C57BL/6 mouse assessed as tail withdrawal latency measured up to 2 hrs by 55 degC Warm water tail withdrawal assay in presence of 10 mg/kg, ip U50488; format: functional, organism-based
Summary of the method: (§1)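 Test agent given to male C57BL/6J mice 2 h before agonist challenge: morphine 10 mg/kg ip, U50,488 10 mg/kg ip, or SNC-80 100 nmol icv. 55 °C warm-water tail withdrawal read 30 min after the agonist. % antinociception relative to baseline latency with 15 s cutoff.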

[2] = target: Kappa-type opioid receptor (Cavia porcellus, UniProt P41144); assay: Displacement of [3H]U69593 from kappa opioid receptor in guinea pig cortices and cerebella by competition binding assay
Summary of the method: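 Guinea pig cortex and cerebellum membranes were prepared in 50 mM Tris pH 7.4 with 10 mM MgCl2. Assay used 2 nM [3H]U69,593, incubated 2 h at 25 °C. Unlabeled U50,488 defined nonspecific binding. Filtration was through GF/B filters, with scintillation counting. Ki is mean ± SD of two experiments, each in duplicate.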

[3] = target: Delta-type opioid receptor (Homo sapiens, UniProt P41143); assay: Agonist activity at delta opioid receptor (unknown origin) expressed in CHO-K1 cells assessed as inhibition of forskolin-induced cAMP accumulation by FRET assay; format: functional, cell-based
Summary of the method: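 CHO cells stably expressing DOR, plated at 20 000 cells/well (figure legend: 100 000). Exposed to test agent with 4 μM forskolin (legend: 1 μM) in 1× PBS with 1 mM […] for 30 min at rt. HTRF cAMP read-out with europium cryptate and d2 in lysis buffer for 1 h. EC50 ± SEM from three experiments, two replicates each.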

[4] = tested on: Mus musculus; assay: Analgesic activity in ip dosed C57BL/6 mouse assessed as inhibition of acetic acid-induced writhing response measured after 5 mins by acetic acid writhing assay; format: functional; details: C57BL/6, ip
Summary of the method: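 Adult male C57BL/6J mice, eight per dose, were given a single graded ip dose in 1:1:8 ethanol/Tween-80/saline vehicle. After 25 min they received 0.9% acetic acid ip. Writhes were counted for 15 min starting 5 min later. % antinociception was taken relative to the ip vehicle group, and ED50 with 95% CI was obtained by regression.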

[5] = target: Delta-type opioid receptor (Rattus norvegicus, UniProt P33533); assay: Displacement of [3H]DPDPE from delta opioid receptor in rat cortices by competition binding assay
Summary of the method: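 Rat cortex membranes were prepared in 50 mM Tris pH 7.4 with 10 mM MgCl2 and 200 μM PMSF. Assay used 2 nM [3H]DPDPE, incubated 2.5 h at 25 °C. Unlabeled DPDPE defined nonspecific binding. Filtration was through BSA-soaked GF/B filters, with scintillation counting. Ki is mean ± SD of two experiments, each in duplicate.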

[6] = tested on: Mus musculus; assay: Antinociceptive effect in icv treated C57BL/6 mouse assessed as tail withdrawal latency at 30 nM, icv measured up to 2 hrs by 55 degC Warm water tail withdrawal assay; format: functional
[7] = tested on: Mus musculus; assay: Antinociceptive effect in icv dosed MOR knock out C57BL/6 mouse assessed as tail withdrawal latency measured up to 2 hrs by 55 degC Warm water tail withdrawal assay; format: functional, organism-based
[8] = tested on: Mus musculus; assay: Antinociceptive tolerance in C57BL/6 mouse assessed as tail withdrawal latency measured treated at 5 nmol, icv first dose second dose after 8 hrs by 55 degC Warm water tail withdrawal assay; format: functional
Summary of the method: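 Acute tolerance was tested in C57BL/6J mice, 8 per dose. The first icv dose was given at time 0: 3 nmol morphine or 5 nmol test agent. A second icv dose between 0.3 and 100 nmol followed 8 h later. Tail withdrawal at 55 °C was measured 30 min after the second injection. Tolerance was judged from the shift in ED50 between single and repeated treatment.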

[9] = tested on: Mus musculus; assay: Antinociceptive effect in ip dosed C57BL/6 mouse assessed as tail withdrawal latency measured up to 2 hrs by 55 degC Warm water tail withdrawal assay; format: functional; details: C57BL/6, Tail
[10] = tested on: Mus musculus; assay: Antinociceptive effect in po dosed C57BL/6 mouse assessed as tail withdrawal latency measured up to 2 hrs by 55 degC Warm water tail withdrawal assay; format: functional; details: C57BL/6, Tail
[11] = tested on: Mus musculus; assay: Antinociceptive effect in icv dosed KOR knock out C57BL/6 mouse assessed as tail withdrawal latency measured up to 2 hrs by 55 degC Warm water tail withdrawal assay; format: functional, organism-based
[12] = tested on: Mus musculus; assay: Antinociceptive effect in icv dosed C57BL/6 mouse assessed as tail withdrawal latency measured up to 2 hrs by 55 degC Warm water tail withdrawal assay; format: functional
[13] = tested on: Mus musculus; assay: Antinociceptive effect in C57BL/6 mouse assessed as tail withdrawal latency measured at 10 mg/kg, ip […] by 55 degC Warm water tail withdrawal assay in presence of 30 mg/kg, sc naloxone methiodide on same side of blood brain barrier impermeable opioid antagonist; format: functional, organism-based
[14] = tested on: Mus musculus; assay: Antinociceptive effect in C57BL/6 mouse assessed as tail withdrawal latency […] by 55 degC Warm water tail withdrawal assay in presence of 30 mg/kg, sc naloxone methiodide on other side of blood brain barrier impermeable opioid antagonist; format: functional, organism-based
[15] = tested on: Mus musculus; assay: Antinociceptive effect in C57BL/6 mouse assessed as tail withdrawal latency measured up to 2 hrs by 55 degC Warm water tail withdrawal assay in presence of 100 nM, icv SNC80; format: functional, organism-based; summary of the method: as §1
[16] = tested on: Mus musculus; assay: Antinociceptive effect in icv dosed C57BL/6 mouse assessed as tail withdrawal latency measured up to 2 hrs by 55 degC Warm water tail withdrawal assay in presence of 0.5 mg/kg, sc naltrindole; format: functional, organism-based
[17] = tested on: Mus musculus; assay: Toxicity in C57BL/6 mouse assessed as coordinated locomotor activity at 30 nM, icv up to 60 mins; format: organism-based; details: in vivo, icv_or_intrathecal, 1 h, 0.03 µM
Summary of the method: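 Rotorod test after seven habituation trials, the last used as baseline. Test agent 30 nmol icv, vehicle 50% DMSO/saline. Accelerating trials (0–20 rpm, 180 s max) from 10 min over 60 min. Latency to fall expressed as % change from baseline. n = 8–16 per group, repeated-measures/two-way ANOVA with Tukey.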

[18] = tested on: Mus musculus; assay: Antinociceptive effect in C57BL/6 mouse assessed as tail withdrawal latency measured at 30 nM, icv […] by 55 degC Warm water tail withdrawal assay in presence of 30 nM, icv naloxone methiodide on other side of blood brain barrier impermeable opioid antagonist; format: functional, organism-based
[19] = tested on: Mus musculus; assay: Antinociceptive effect in C57BL/6 mouse assessed as tail withdrawal latency measured at 30 nM, icv up to 2 hrs by 55 degC Warm water tail withdrawal assay in presence of 30 nM, icv naloxone methiodide on same side of blood brain barrier impermeable opioid antagonist; format: functional, organism-based
Summary of the method: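 Adult male C57BL/6J mice, 55 °C warm-water tail withdrawal. Naloxone methiodide pretreatment (30 nmol icv or 30 mg/kg sc) 30 min before the test agent (30 nmol icv in 50% DMSO/saline, or 10 mg/kg ip in 1:1:8 ethanol/Tween-80/saline). Read 30 min after the test agent. % antinociception vs baseline latency with 15 s cutoff. n = 8, mean ± SEM, one-way ANOVA/Tukey.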

[20] = tested on: Mus musculus; assay: Antinociceptive effect in C57BL/6 mouse assessed as tail withdrawal latency at 30 mg/kg, po measured up to 2 hrs by 55 degC Warm water tail withdrawal assay; format: functional
[21] = tested on: Brain; assay: Drug uptake in C57BL/6 mouse brain at 30 mg/kg, po after 30 mins by LC-MS/MS analysis; format: ADME, organism-based; details: in vivo, 0.5 h
Summary of the method: (§2)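 Male C57BL/6J mice dosed orally at 30 mg/kg in 1:1:8 ethanol/Tween-80/saline, killed at 30, 60, or 90 min. Serum deproteinized with 4 volumes of cold MeCN. Perfused brains homogenized. Supernatants dried and reconstituted in 20% MeCN. C18 LC–MS/MS with summed ion-transition peak areas. Two mice per time point, mean peak area ± SEM.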

[22] = tested on: Mus musculus; assay: Antinociceptive effect in icv dosed C57BL/6 mouse assessed as tail withdrawal latency measured up to 2 hrs by 55 degC Warm water tail withdrawal assay in presence of 4 nmol, icv ICI174864; format: functional, organism-based
[23] = tested on: Mus musculus; assay: Antinociceptive effect in C57BL/6 mouse assessed as tail withdrawal latency at 10 mg/kg, ip measured up to 2 hrs by 55 degC Warm water tail withdrawal assay; format: functional
[24] = tested on: Serum; assay: Drug uptake in C57BL/6 mouse serum at 30 mg/kg, po after 30 mins by LC-MS/MS analysis; format: ADME, organism-based; details: in vivo, 0.5 h; summary of the method: as §2
[25] = tested on: Mus musculus; assay: Antinociceptive effect in C57BL/6 mouse assessed as tail withdrawal latency measured up to 2 hrs by 55 degC Warm water tail withdrawal assay in presence of 10 mg/kg, ip morphine; format: functional, organism-based; summary of the method: as §1

CC(C)C[C@H]1CN2C(=CC3=NC[C@H](C(C)C)N3C[C@@H]2Cc2ccc(O)cc2)N1CCc1ccccc1
Activity [1]: Active
Ki [2]: 23 nM
EC50 [3]: 366 nM
ED50 [4]: 0.07 mg/kg
Ki [5]: 32 nM
Time [6]: 80 min
inhibition [7]: inactive
ED50 [8]: 2.32 nmol
ED50 [9]: 5.09 mg/kg
ED50 [10]: 23.2 mg/kg
inhibition [11]: inactive
Activity [12]: Dose-dependent effect
inhibition [13]: inactive
Activity [14]: Active
Activity [15]: Active
inhibition [16]: inactive
Activity [17]: Non-toxic
Activity [18]: Active
inhibition [19]: inactive
Time [20]: 110 min
Drug uptake [21]: Not Active
inhibition [22]: inactive
Time [23]: 80 min
Drug uptake [24]: Active
Activity [25]: Active

Reference: ChEMBL document CHEMBL3588754, “Parallel Synthesis of Hexahydrodiimidazodiazepines Heterocyclic Peptidomimetics and Their in Vitro and in Vivo Activities at μ (MOR), δ (DOR), and κ (KOR) Opioid Receptors” (J Med Chem, 2015)
